These results are taken from ChEMBL document CHEMBL1130120, “N-arylpiperazinyl-N'-propylamino derivatives of heteroaryl amides as functional uroselective alpha 1-adrenoceptor antagonists” (J Med Chem, 1997).

Assay [1] deals with T1, 5-hydroxytryptamine receptor 1A (Mus musculus) (UniProt Q64264).
T1 sequence (whole entry): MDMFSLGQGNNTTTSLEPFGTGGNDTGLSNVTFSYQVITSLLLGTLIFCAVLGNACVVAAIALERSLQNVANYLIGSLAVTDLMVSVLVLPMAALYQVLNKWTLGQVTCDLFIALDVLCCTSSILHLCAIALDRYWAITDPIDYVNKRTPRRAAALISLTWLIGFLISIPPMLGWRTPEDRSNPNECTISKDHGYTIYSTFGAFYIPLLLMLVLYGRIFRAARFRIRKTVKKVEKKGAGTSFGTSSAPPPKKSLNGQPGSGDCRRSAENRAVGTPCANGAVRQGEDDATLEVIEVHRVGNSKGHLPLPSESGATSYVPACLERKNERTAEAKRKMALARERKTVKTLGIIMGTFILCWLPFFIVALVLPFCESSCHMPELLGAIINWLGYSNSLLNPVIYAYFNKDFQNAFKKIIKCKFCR
The experiment in a line: The compound's binding affinity against 5-hydroxytryptamine 1A receptor.

Assay [2] deals with T2, Alpha-1D adrenergic receptor (Rattus norvegicus, UniProt P23944).
T2 sequence (P23944 whole entry): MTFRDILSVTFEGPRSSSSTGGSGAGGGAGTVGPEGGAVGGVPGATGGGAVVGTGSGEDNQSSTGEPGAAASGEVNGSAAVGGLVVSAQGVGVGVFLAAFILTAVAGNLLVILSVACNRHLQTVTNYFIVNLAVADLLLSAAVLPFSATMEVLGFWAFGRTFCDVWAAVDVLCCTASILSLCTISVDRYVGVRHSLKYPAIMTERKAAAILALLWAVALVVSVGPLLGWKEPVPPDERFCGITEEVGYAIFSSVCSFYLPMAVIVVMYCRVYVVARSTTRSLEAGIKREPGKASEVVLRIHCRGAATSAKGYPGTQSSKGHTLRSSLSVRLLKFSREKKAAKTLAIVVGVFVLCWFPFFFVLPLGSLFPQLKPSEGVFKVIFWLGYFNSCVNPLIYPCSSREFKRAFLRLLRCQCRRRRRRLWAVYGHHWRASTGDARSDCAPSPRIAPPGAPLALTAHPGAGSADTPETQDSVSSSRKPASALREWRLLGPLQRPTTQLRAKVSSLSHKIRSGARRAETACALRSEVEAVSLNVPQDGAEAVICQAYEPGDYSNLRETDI
The experiment in a line: Antagonistic activity against rat aorta for affinity estimates representative of the Alpha-1D adrenergic receptor. It counts as functional, tissue-based. Conditions: read-out: pA2 (converted). In short, it runs like this: (§1)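 Isolated smooth-muscle tissue with cumulative norepinephrine concentration–effect curves (rat aorta, human lower urinary tract). Affinity obtained by full Schild regression for some antagonists. […] Competitive, reversible interaction at a single subtype assumed.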

Assay [3] addresses T3, Alpha-1A adrenergic receptor (Oryctolagus cuniculus, UniProt O02824).
T3 sequence (O02824 whole entry): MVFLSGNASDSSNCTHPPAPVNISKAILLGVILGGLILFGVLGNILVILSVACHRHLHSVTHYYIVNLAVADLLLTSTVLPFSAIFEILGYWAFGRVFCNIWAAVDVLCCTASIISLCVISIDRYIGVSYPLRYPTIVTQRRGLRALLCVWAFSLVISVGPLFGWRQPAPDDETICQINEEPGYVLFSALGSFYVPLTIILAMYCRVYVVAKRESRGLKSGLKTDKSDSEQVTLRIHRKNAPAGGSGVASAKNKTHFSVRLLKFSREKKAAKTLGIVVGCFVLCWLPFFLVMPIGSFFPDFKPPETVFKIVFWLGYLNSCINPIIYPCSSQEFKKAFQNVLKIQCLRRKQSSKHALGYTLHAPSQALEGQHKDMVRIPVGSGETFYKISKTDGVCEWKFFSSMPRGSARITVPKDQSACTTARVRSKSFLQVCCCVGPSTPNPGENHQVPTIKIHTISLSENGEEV
The experiment in a line: Antagonistic activity against alpha 1A/1L receptor was assessed in a rabbit bladder neck functional assay. Conditions: read-out: pA2 (converted).

The target in a further assay is D(2) dopamine receptor (Homo sapiens, UniProt P14416). The experiment in a line: The compound's binding affinity against Dopamine receptor D2.
Assay [4] addresses T4, Alpha-1A adrenergic receptor (Bos taurus, UniProt P18130).
T4 sequence (P18130 whole entry): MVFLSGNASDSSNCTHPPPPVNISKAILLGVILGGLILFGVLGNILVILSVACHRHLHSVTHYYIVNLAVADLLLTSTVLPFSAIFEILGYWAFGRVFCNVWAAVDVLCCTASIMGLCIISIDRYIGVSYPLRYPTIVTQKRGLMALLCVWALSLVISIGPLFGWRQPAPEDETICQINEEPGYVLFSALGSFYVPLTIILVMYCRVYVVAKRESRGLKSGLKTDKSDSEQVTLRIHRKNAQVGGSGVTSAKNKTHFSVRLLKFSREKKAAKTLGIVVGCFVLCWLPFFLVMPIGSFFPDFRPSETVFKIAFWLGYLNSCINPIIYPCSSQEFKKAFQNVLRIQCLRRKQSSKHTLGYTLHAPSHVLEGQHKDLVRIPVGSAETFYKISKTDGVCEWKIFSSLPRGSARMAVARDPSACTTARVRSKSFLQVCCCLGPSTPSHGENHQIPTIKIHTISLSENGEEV
The experiment in a line: The compound was screened in vitro for the displacement of [3H]prazosin binding to bovine Alpha-1A adrenergic receptor.

The target in assay [5] is Adrenergic receptor alpha-1 (Homo sapiens) (UniProt P35348+P25100+P35368). The experiment in a line: The compound was screened in vitro for functional activity against Alpha-1 adrenergic receptor subtypes of human prostate tissue. In short, it runs like this: as §1

Sequence of D(2) dopamine receptor (P14416 whole entry): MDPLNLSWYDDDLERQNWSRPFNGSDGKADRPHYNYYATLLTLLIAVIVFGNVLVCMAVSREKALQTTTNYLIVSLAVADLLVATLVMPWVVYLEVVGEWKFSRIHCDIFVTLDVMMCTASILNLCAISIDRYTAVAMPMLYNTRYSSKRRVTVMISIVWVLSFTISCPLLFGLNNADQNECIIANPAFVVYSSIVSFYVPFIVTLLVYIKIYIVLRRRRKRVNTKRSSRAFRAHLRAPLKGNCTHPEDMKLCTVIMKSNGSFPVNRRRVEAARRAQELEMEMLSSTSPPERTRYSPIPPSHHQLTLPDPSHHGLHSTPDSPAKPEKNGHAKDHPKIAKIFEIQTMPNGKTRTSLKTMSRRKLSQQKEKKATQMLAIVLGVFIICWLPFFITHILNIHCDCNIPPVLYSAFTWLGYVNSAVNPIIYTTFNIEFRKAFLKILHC

In the case of `COc1ccccc1N1CCN(CCCNc2ncccc2C(=O)N(C)C)CC1`, the pKi turned out to be 7.6 in assay [1] and 7.4 on D(2) dopamine receptor. For the same compound, the Kb in assay [2] was 20 nM; in assay [3] it was 1.58 nM. In addition, the Ki in assay [4] was 0.794 nM. Further, the pA2 in assay [5] was found to be 8.5.
